Source: PubChem BioAssay (The Scripps Research Institute Molecular Screening Center)
HCV core dimer: inhibitors of HCV core protein dimerization, primary screen, biochemical, TR-FRET, high-throughput. TR-FRET GST/Flag-core106 dimerization, 1536-well. inhibition, % at 5 µM. 0.33% of 300,000 active;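 active = inhibition above the mean of all tested compounds plus 3 SD, set per screening campaign, cut at about 45% in these data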
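Material: Tagged HCV core106 pair (GST and Flag) | Amount: GST-core106 13.5 nM, Flag-core106 17 nM | Medium: KF-containing HEPES buffer, pH 7.45, DTT, CHAPS, BSA | Reagent: Eu donor and XL665 acceptor anti-tag antibodies | Schedule: 4 h at 22.5 °C | Technique: Time-resolved FRET, ex 340 nm, em 617 and 671 nm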
ZTA DNA inh: blocks Epstein-Barr virus ZTA, an EBNA-1 counter-screen. inhibition, % at 11 µM. 0.15% of 320,000 active. ZTA-DNA binding, fluorescence polarization. P03206; in the data active = inhibition above about 33%
Target sequence (P03206 whole entry, looked up): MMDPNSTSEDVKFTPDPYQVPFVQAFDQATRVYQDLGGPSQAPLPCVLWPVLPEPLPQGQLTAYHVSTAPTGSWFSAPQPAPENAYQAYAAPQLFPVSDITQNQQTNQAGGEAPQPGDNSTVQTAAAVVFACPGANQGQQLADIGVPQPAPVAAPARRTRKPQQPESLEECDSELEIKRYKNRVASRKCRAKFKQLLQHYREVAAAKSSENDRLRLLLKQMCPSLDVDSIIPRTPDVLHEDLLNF
EBNA-1 inh: EBNA-1 DNA-binding inhibitors, primary screen, biochemical, fluorescence polarization. inhibition, % at 14.8 µM. AID 1950, 2009. 0.34% of 300,000 active; in the data active = inhibition above about 28%
HCV NS3 hel inh: inhibitors of HCV NS3 helicase, primary screen, biochemical, Cy5 molecular beacon fluorescence; Hepatitis C virus NS3 helicase; NS3 helicase DNA unwinding; inhibition, % at 10.9 µM; 0.56% of 290,000 active;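 active = inhibition above the mean of all tested compounds plus 3 SD, set per campaign, cut at about 35% in these data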;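 note: 0% = DMSO wells and 100% = thioflavine S control wells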
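test system = hepatitis C virus NS3 helicase domain fragment enzyme | reagent = annealed dual-labelled DNA beacon duplex, ATP-started | times = 1 h at 25 °C | detection = Cy5 fluorescence, 0 and 60 min reads | read-out basis = percent inhibition from t60/t0 fluorescence ratio | control set = DMSO and thioflavine S | replication = one well per compound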
NS3 hel confirm: HCV NS3 helicase inhibitors, retest, confirmation, biochemical, Cy5 molecular beacon fluorescence, triplicate. shares compounds with HCV NS3 hel inh. 31% of 1,600 active. NS3 helicase DNA unwinding. inhibition, % at 10.9 µM;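 active = inhibition above the mean of all tested compounds plus 3 SD, cutoff set per campaign, cut at about 36% in these data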
FID counter trip: compounds displacing fluorescent DNA intercalator, artefact control for HCV NS3 helicase inhibitor project, biochemical, FID fluorescence, triplicate. shares compounds with HCV NS3 hel inh. DNA fluorescent intercalator displacement. inhibition, % at 7.9 µM. 4% of 1,600 active. AID 1945, 2009; in the data active = inhibition above about 37%;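 note: 0% = vehicle and 100% = reference compound; higher means more displacement of ethidium bromide from the DNA hairpin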
DNA FID DR: compounds displacing fluorescent intercalator from DNA, dose response, counter-screen for HCV NS3 helicase inhibitor project, biochemical, fluorescence | shares compounds with HCV NS3 hel inh | fluorescent intercalator displacement from DNA | IC50, µM | 120 tested, under 10 active; call rule not given here
Numbers without * were called inactive; . = not tested or not shown. Most compounds without a hit are left out; they make up all but 1.2% or so of the library.

SMILES | HCV core dimer | ZTA DNA inh | EBNA-1 inh | HCV NS3 hel inh | NS3 hel confirm | FID counter trip | others
COc1ccc(C2/C(=C(/O)c3ccc(C)cc3)C(=O)C(=O)N2c2ccccn2)cc1OC (stereo not drawn) | 2.1 | 1.3 | -10.0 | 13.9 | . | .
O=C(CCc1nc2ccccc2c(=O)[nH]1)Nc1ccc(F)c([N+](=O)[O-])c1 | 5.1 | 6.1 | -7.1 | 51.6* | -11.2 | 12.6
Cc1cccc(NC(=S)Nc2cccc3ccccc23)c1 | 0.1 | -5.0 | 6.0 | -1.3 | . | .
Cc1ccc(-c2csc(Cc3nc(-c4ccc5c(c4)CCC(=O)N5)cs3)n2)cc1 | 24.6 | 0.9 | 10.8 | 40.2* | -3.1 | -10.3
S=c1[nH]nc(-c2ccco2)n1/N=C/c1cccc(Cl)c1Cl | 3.6 | 14.3 | 4.3 | 44.4* | 9.2 | -3.2
COc1cccc(NC(=S)Nc2cccc3ccccc23)c1 | 9.4 | -11.3 | -7.9 | 48.9* | 1.9 | -5.8
Fc1ccc(NC(=S)Nc2cccc3ccccc23)cc1F | 2.2 | -10.4 | 0.3 | 43.8* | 9.7 | 5.5
COc1ccc(NC(=S)NNc2ccc(S(=O)(=O)Nc3ccccc3C(=O)O)cc2[N+](=O)[O-])cc1 | -9.0 | 6.4 | 5.5 | 39.5* | 83.5* | 27.1
CCCNC(=O)c1ccc2c(=O)c(O)c(-c3ccc(Cl)c([N+](=O)[O-])c3)[nH]c2c1 | 40.0 | 17.6 | 6.7 | . | . | .
CC[C@H]1OC(=O)[C@H](C)[C@@H](O[C@H]2C[C@@](C)(OC)[C@@H](O)[C@H](C)O2)[C@H](C)[C@@H](O[C@@H]2O[C@H](C)C[C@H](N(C)C)[C@H]2O)[C@](C)(O)C[C@@H](C)C(=O)[C@H](C)[C@@H](O)[C@]1(C)O | 2.8 | 2.3 | 10.8 | 47.0* | 75.0* | -24.7
COc1cc2cccc(OC)c(=O)c2c(O)c1OC | -23.9 | -3.3 | -2.5 | 2.1 | . | .
C=CCNC(=O)CSc1nnc(-c2ccc(S(=O)(=O)N3CCCC3)cc2)n1C | -10.4 | -17.5 | 2.5 | 47.4* | -13.9 | 4.7
N#Cc1c(C(F)(F)F)cc(-c2ccco2)nc1SCc1ccncc1 | 6.2 | 2.8 | 7.6 | 43.8* | -9.2 | 4.0
CC(C)c1ccc(C(C)NCCS(=O)(=O)c2ccc(Cl)cc2)cc1 (stereo not drawn) | 0.5 | 2.3 | -2.3 | -37.7 | . | .
O=C(O)c1ccc2c(c1)[C@@H]1C=CC[C@@H]1[C@H](c1ccccn1)N2 | 0.6 | 79.8* | 20.0 | 59.4* | 60.0* | 2.8
Cc1ccc(CNC(=O)CN(C(=O)C2(C)CC(=O)N=C3C=CC=CN32)c2ccccc2F)cc1 (stereo not drawn) | -6.5 | 2.9 | -12.9 | 2.7 | . | .
CCN(CC)C(=O)CSC1=N/C(=C/c2ccco2)C(=O)N1c1ccc(OC)c(Cl)c1 | 51.4* | -13.7 | 1.0 | 38.2* | -8.9 | -28.0
Cc1cc(NC(=O)c2ccc([N+](=O)[O-])cc2Cl)ccc1NC(=O)c1ccco1 | -4.1 | -4.4 | -9.4 | 36.5* | -7.8 | 14.4
NS(=O)(=O)c1cc(C(=O)NC2CCSc3ccccc32)ccc1Cl (stereo not drawn) | 32.4 | 6.7 | 18.2 | 83.5* | 74.1* | 1.7
COCCn1c(=O)[nH]c(=O)c2c1nc(-c1ccc(-c3ccc(Cl)cc3[N+](=O)[O-])o1)n2Cc1ccccc1 | 54.8* | -9.1 | -7.0 | 36.3* | -6.3 | -37.8
O=C(O)C(Nc1nc(C(F)(F)F)nc2ccccc12)c1ccccc1 (stereo not drawn) | 1.7 | -11.0 | -5.4 | 9.4 | . | .
Cc1cc([N+](=O)[O-])ccc1NC(=O)c1ccco1 | -6.1 | -17.6 | 1.5 | -2.1 | . | .
CCC(=O)Nc1ccc(C(=O)CSc2nnc(-c3ccccc3F)n2C2CC2)cc1 | 40.0 | 2.5 | -4.2 | 51.7* | -6.4 | -20.7
CCOC1=C/C(=C/c2c(N)n3nc(-c4ccccc4)sc3nc2=O)C=CC1=O | . | . | . | 24.5 | . | .
COc1ccc(C(=O)CC(=O)C(=O)Nc2ccc(C)cc2Cl)cc1 | 2.5 | -3.4 | -10.3 | 38.5* | -29.5 | 3.0
SMILES | HCV core dimer | ZTA DNA inh | EBNA-1 inh | HCV NS3 hel inh | NS3 hel confirm | FID counter trip | others
CC(C)=NOc1nc(N(C)C)nc(N(C)C)n1 | -5.4 | 7.8 | -5.3 | 4.7 | . | .
CCOC(=O)c1c(CC(C)C)csc1NC(=O)c1ccccc1C(=O)O | 12.4 | 12.2 | 0.8 | 49.6* | 71.3* | -15.6
C=CCOc1cccc(C2C(C(=O)c3ccco3)=C(O)C(=O)N2Cc2ccco2)c1 (stereo not drawn) | 11.6 | -4.3 | 0.1 | 38.1* | 23.4 | -15.8
Cc1cc(Cl)ccc1Oc1ccccc1C(=O)CC#N | 9.1 | -5.9 | -5.7 | 36.6* | 53.1* | 9.0 | DNA FID DR=>79.4
CC(=O)Nc1ccc(NC(=O)/C=C/c2ccc3c(c2)OCO3)cc1 | -3.9 | -9.7 | -3.5 | 1.4 | . | .
CCN(CC)C(=O)Cn1cnc2sc(C)c(S(=O)(=O)N3CCC(C)CC3)c2c1=O | -2.4 | 4.5 | -18.0 | -3.5 | . | .
Cc1ccc(C(=O)NCC(=O)O)o1 | 1.5 | 11.2 | -8.0 | 15.1 | . | .
CCN(CC)S(=O)(=O)c1ccc(NC(=O)c2cnccn2)cc1 | -3.1 | -12.2 | -0.7 | -6.8 | . | .
O=[N+]([O-])c1c(Nc2ccccc2O)cc(Cl)c2nonc12 | . | . | . | 37.6* | -22.9 | 17.2
CCCN1CCN(C(=O)CCNC(=O)Cn2cnc3ccccc3c2=O)CC1 | -1.4 | 6.8 | 9.1 | -0.1 | . | .
CC(C)CC(NC(=O)C1CCC(=O)N1)C(=O)NC(CC(C)C)C(=O)N1CCCC1C(N)=O (stereo not drawn) | 10.5 | -6.9 | 6.4 | 4.0 | . | .
O=c1cc(O)nc(SCc2ccccc2)n1-c1ccc(F)cc1 | 7.8 | -0.8 | 1.5 | 58.8* | -1.5 | -22.2
COc1ccc(OC)c(/C=C2\SC(=S)N(C(C(=O)O)c3ccccc3)C2=O)c1 (stereo not drawn) | 13.1 | 16.6 | 4.4 | 47.4* | 83.5* | 15.9
O=C(N/C(=C/c1ccco1)C(=O)N1CCCCCC1)c1ccccc1 | 10.0 | 4.0 | -0.1 | 10.5 | . | .
COc1cccc(C(=O)CC(=O)C(=O)Nc2ccc(C)cc2Cl)c1 | 5.1 | 1.4 | 3.8 | 63.2* | 21.4 | 0.6
CCOC(=O)N1CCN(C(=O)/C(=C/c2cccs2)NC(=O)c2ccc(OC)c(OC)c2)CC1 | -5.2 | 3.2 | -5.5 | -2.8 | . | .
Cc1ccc(C(=O)O)cc1NC(=S)NC(=O)c1ccc([N+](=O)[O-])c(C)c1 | 1.8 | 0.1 | -1.2 | 2.2 | . | .
O=C(CNC(=S)N(Cc1ccccc1)Cc1ccccc1F)NCCc1ccccc1 | 6.0 | -7.2 | -5.5 | -22.1 | . | .
COc1cc(/C=C2/C(=O)N(c3ccc(C(=O)O)cc3)N=C2C)cc(OC)c1O | . | . | . | 21.8 | . | .
CC(=O)Nc1ccc(C(=O)CSc2nnnn2C)cc1 | 1.9 | -7.5 | 2.5 | -5.2 | . | .
Cc1ccc(C)c(Nc2nc3ccc(C)cc3n3cnnc23)c1 | -7.8 | -19.4 | -7.8 | 3.2 | . | .
O=C(N/N=C/c1c(O)ccc2ccccc12)c1cccnc1 | -1.6 | 0.8 | -24.8 | 87.4* | 29.4 | -18.0
